System: MS2 coat protein
Test: apparent Kd, MS2 coat protein; higher = weaker binding; RNA-MaP array; FMN 200 µM where present
Method in brief: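 In 100 mM Tris-HCl pH 7.5, 80 mM KCl, 4 mM MgCl2, BSA, DTT, yeast tRNA and Tween-20, SNAP-549-labelled MS2 coat protein was titrated from 0.7 or 1.5 nM, doubling to 3 µM, over designs transcribed by stalled E. coli RNA polymerase on Illumina sequencing-chip clusters. This was done first without ligand, then with ligand held constant. After green signal was normalised to red-channel RNA signal and control-cluster median Fmax, the apparent Kd was taken as the median of filtered per-cluster binding-curve fits.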

[1] = designed as: ON switch for flavin mononucleotide, no ligand
[2] = ligand present: flavin mononucleotide, designed as: ON switch for flavin mononucleotide
[3] = designed as: OFF switch for flavin mononucleotide, no ligand
[4] = ligand present: flavin mononucleotide, designed as: OFF switch for flavin mononucleotide

Sequence	apparent Kd [1] [nM]	apparent Kd [2] [nM]	apparent Kd [3] [nM]	apparent Kd [4] [nM]
AAAAAACAUGAGGAUCACCCAUGUAAUACAACGUCAGGAUAUUGAUUUUAUUAUGUAUUGCAAGAAGGGACUUGUA	72.1	25.4	–	–
CAUAUACAUGAGGAUCACCCAUGUGAGGAUAUGCUUUAUUAUUAUUAUUAUUAUUGUUGCAGAAGGUACAUUAC	–	–	24.2	20.6
AAGUGGUUUAUAUAUAUAGAUAUCAGAAGGCGUGACAUGAGGAUCACCCAUGUGUACUGUCAUGACGAGGAUAUGACUAAUUGU	–	–	24	19.5
ACAUUGUAUGUGAGGAUAUCGAUGGGAUGGGUUGUCGAGAAGGCACAUGAGGAUCACCCAUGUGGGAAACAGCA	–	–	39.5	170
AGAAAACAUGAGGAUCACCCAUGUCAGGAUAUCCUGCGGCAAUACACGCCGCGUUGUCGGAGAAGGGACAGGGA	–	–	39	102
AACGAGCAAGAUUAUUAUGAAUAAACAUGAGGAUCACCCAUGUAGGAUAUGCAGUGGAAUACACUGCAGAAGGACAUAAGCUCG	–	–	7.2	19
AAGAAACAUGAGGAUCACCCAUGUAAAUUCAAGAGAGGAUAUCGUACAUGGAAGAUUCAACGAGAAGGCUCUAGAA	36.5	18.4	–	–
ACUAUACGAGGAUAUACUGACGGGCCUCGGGCGUCCCUGCGACAUGAGGAUCACCCAUGUAGAAGGCGUAUACU	–	–	39.2	92.8
GCAUCCAAAGUGAGGAUAUACCUCUGGAUACAUAGGUAGAAGGCACAUGAGGAUCACCCAUGUUCCUAGGAUGC	–	–	31.6	43.1
AGAACAUGAGGAUCACCCAUGUAAAGAUCGGUCAAUAAGGGUGAGGAUAUGCUUAAAAUAAGGUAGCAGAAGGUACUUGGUGCA	91.2	245	–	–
UUUAUGUCAGGAUAUGAGUAGUAGAACAAUAGUACUACUACUCAGAAGGGACAUGAGGAUCACCCAUGUUCUUC	–	–	16.7	46.6
GAUGAGAGAGGAUAUACAUGAGGAUCACCCAUGUAAUUUUCGGACAUGGAAGCUGGAUGUAGAAGGCUCGCAUG	–	–	20	46.2
AUAUAGAUGGUCAGGAUAUGCUAGUGGUAACAGUAGCAGAAGGGACAUGAGGAUCACCCAUGUGGGUCCUGCUC	–	–	22.3	64
UUUGGGAGCACAGGAUAUGGCACCUCGAAGGCGCCAGAAGGGUGAUUCUGUUGGUGGCCACAUGAGGAUCACCCAUGUGCCUCC	29.5	36.9	–	–
GACCGCGAGGGAGGAUAUGGAGCCUUAUUGGCUCCAGAAGGUCCAUAAGGGACAUGAGGAUCACCCAUGUGGGUUGAAGCGGUC	155	57.2	–	–
UCAUUUUCCACAGGAUAUAUUCAUAUACAGUUGUUUGGCUCUUACAUGUUAGUAGAAGGGUGCAACAUGAGGAUCACCCAUGUA	362	186	–	–
UCGGCGCGAGGAUAUACGGUUGCUUUUUAGGGUCGUGGCGUACAUGAGGAUCACCCAUGUAGAAGGCGCGCCGC	–	–	16.1	30.2
AGGGUAUGAACAUGAGGAUCACCCAUGUACCAGGAAACGAAUGAGGAUAUCGAUAGCAAAGCUAUCGAGAAGGCAUGGGACCCU	318	62.2	–	–
GCCAGGAUGUAAGGAUAUGCUGAGGAUAACUCAGCAGAAGGUACAUGAGGAUCACCCAUGUAAACCUAUAAUAAAUAACCUGGC	–	–	11	15.4
GCCAGUUAUGUAGGAUAUGCGAGGCGAGCCUGAGCAGAAGGACAUGAGGAUCACCCAUGUAUUGCGGUUUAAGUUCUGAUCGCU	–	–	22.2	47.2
ACAUAAAUUCGAGGAUAUCGGUGAAAUAAUCUACGAGAAGGCGAUAAUGGUUAUAGACUUAUAGACAUGAGGAUCACCCAUGUA	26.2	25.6	–	–
UCGUCCACGGAGAAGGGCACAUGAGGAUCACCCAUGUGGGCUUGGUGGUGGUGGUGUUAAAAUGUGUAGGAUAUCCAGGGCCGU	–	–	19.5	20.6
UUCAGCUCGUGAGGAUAUACAUGUGCUGGAAACAGCACUAAUAGAAUCACAUGAGGAUCACCCAUGUAGAAGGCACGAGCUGAG	–	–	17.2	40.1
UUCAAGUUGCGAGGAUAUCGUGUUAACAUGAGGAUCACCCAUGUAAAGGUAUAUUAAAUUAUCUUCGAGAAGGCGCUUAAUGUA	22.6	20.3	–	–
CCUCAACAGUAGGAUAUCAUCAAACUAUUGUGAUGAGAAGGACUGACAUGAGGAUCACCCAUGUUGACGUGAUA	–	–	63.4	51.7
GGAUAGGACAGAGGAUAUACGUGCUAGAGAUACUAGCAAAAUUUCCUCACAUGAGGAUCACCCAUGUAGAAGGCUGUCCUAGCG	–	–	15.7	376
GCACGAUAUCAGGAUAUGACUAGCCUCGGCUAGUCAGAAGGGAUGACAUGAGGAUCACCCAUGUGAUCACGUGC	–	–	57.2	77.9
AGUGACGAUACAGGAUAUGCUGGACUUUGUCCAGCAGAAGGGUAUUAACAUGAGGAUCACCCAUGUUUCGUCACCAAAUUUAAU	39.5	8.22	–	–
